The source made the active and inactive calls. The calls are words filed in the database; no cut-off is given here.
How the values were obtained:
[1] = Cytotoxicity against mouse Ba/F3 EGFR-Del19/T790M/C797S cells assessed as inhibition of cell viability incubated for 72 hrs by CellTiter-Glo assay; type: functional, cell-based
BaF3 [2] = test: Inhibition of EGFR-C797S/T790M/del19 mutant in mouse BaF3 cells assessed as reduction in EGFR phosphorylation incubated for 6 hrs by Western blotting analysis; type: cell-based
BaF3 [3] = test: Inhibition of EGFR-C797S/T790M/del19 mutant in mouse BaF3 cells assessed as reduction in Akt phosphorylation incubated for 6 hrs by Western blotting analysis; type: cell-based
BaF3 [4] = test: Inhibition of EGFR-C797S/T790M/del19 mutant in mouse BaF3 cells assessed as reduction in ERK phosphorylation incubated for 6 hrs by Western blotting analysis; type: cell-based
BaF3 [5] = test: Inhibition of EGFR-C797S/T790M/del19 mutant in mouse BaF3 cells assessed as reduction in S6 phosphorylation incubated for 6 hrs by Western blotting analysis; type: cell-based
Summary of the method: (§1)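 Ba/F3 cells carrying the stated EGFR mutant were made IL-3-independent after 1 week of 7 µM blasticidin selection. They were grown in low-glucose DMEM with 10% FBS and exposed to inhibitor for 6 h. Cells were washed in cold PBS, lysed in SDS buffer (100 mM Tris, 1% SDS, 10% glycerol) and boiled 5 min. Protein was measured by BCA, run on SDS-PAGE, transferred to PVDF, blocked in 5% BSA or milk/TBS-T, and immunoblotted.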

BaF3 [6] = test: Inhibition of EGFR-T790M/del19 mutant in mouse BaF3 cells assessed as inhibition of EGFR phosphorylation at 10 to 1000 nM incubated for 6 hrs by Western blotting analysis; type: cell-based; details: dose 10-1000 nM; summary of the method: as §1
BaF3 [7] = type: cell-based; details: Mus musculus, dose 10-1000 nM, time 6.0 hrs
BaF3 [8] = test: Inhibition of EGFR-del19 mutant in mouse BaF3 cells assessed as inhibition of Akt phosphorylation at 10 to 1000 nM incubated for 6 hrs by Western blotting analysis; type: cell-based; details: dose 10-1000 nM; summary of the method: as §1
BaF3 [9] = test: Inhibition of EGFR-del19 mutant in mouse BaF3 cells assessed as inhibition of ERK phosphorylation at 10 to 1000 nM incubated for 6 hrs by Western blotting analysis; type: cell-based; details: dose 10-1000 nM; summary of the method: as §1
BaF3 [10] = test: Inhibition of EGFR-del19 mutant in mouse BaF3 cells assessed as inhibition of S6 phosphorylation at 10 to 1000 nM incubated for 6 hrs by Western blotting analysis; type: cell-based; details: dose 10-1000 nM; summary of the method: as §1
BaF3 [11] = test: Inhibition of EGFR-T790M/del19 mutant in mouse BaF3 cells assessed as inhibition of Akt phosphorylation at 10 to 1000 nM incubated for 6 hrs by Western blotting analysis; type: cell-based; details: dose 10-1000 nM; summary of the method: as §1
BaF3 [12] = test: Inhibition of EGFR-T790M/del19 mutant in mouse BaF3 cells assessed as inhibition of ERK phosphorylation at 10 to 1000 nM incubated for 6 hrs by Western blotting analysis; type: cell-based; details: dose 10-1000 nM; summary of the method: as §1
BaF3 [13] = test: Inhibition of EGFR-T790M/del19 mutant in mouse BaF3 cells assessed as inhibition of S6 phosphorylation at 10 to 1000 nM incubated for 6 hrs by Western blotting analysis; type: cell-based; details: dose 10-1000 nM; summary of the method: as §1
BaF3 [14] = type: cell-based; details: Mus musculus, dose 10-1000 nM, time 6.0 hrs; remark: listed apart in the source
BaF3 [15] = type: cell-based; details: Mus musculus, dose 10-1000 nM, time 6.0 hrs; remark: listed apart in the source
BaF3 [16] = type: cell-based; details: Mus musculus, dose 10-1000 nM, time 6.0 hrs; remark: listed apart in the source
BaF3 [17] = test: Inhibition of EGFR-C797S/T790M/L858R mutant in mouse BaF3 cells assessed as inhibition of EGFR phosphorylation at 10 to 1000 nM incubated for 6 hrs by Western blotting analysis; type: cell-based; details: dose 10-1000 nM
Summary of the method: (§2)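 Ba/F3 cells expressing EGFR-L858R-series mutants treated with inhibitors for 6 h. SDS lysates quantified by BCA, run on SDS-PAGE and blotted to PVDF. Probed for phospho-EGFR (Tyr1068), total EGFR and downstream phospho-proteins.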

BaF3 [18] = test: Inhibition of EGFR-C797S/T790M/L858R mutant expressed in mouse BaF3 cells assessed as inhibition of Akt phosphorylation at 10 to 1000 nM incubated for 6 hrs by Western blotting analysis; type: cell-based; details: dose 10-1000 nM; summary of the method: as §2
BaF3 [19] = test: Inhibition of EGFR-C797S/T790M/L858R mutant expressed in mouse BaF3 cells assessed as inhibition of ERK phosphorylation at 10 to 1000 nM incubated for 6 hrs by Western blotting analysis; type: cell-based; details: dose 10-1000 nM; summary of the method: as §2
BaF3 [20] = test: Inhibition of EGFR-C797S/T790M/L858R mutant in mouse BaF3 cells assessed as inhibition of S6 phosphorylation at 10 to 1000 nM incubated for 6 hrs by Western blotting analysis; type: cell-based; details: dose 10-1000 nM; summary of the method: as §2
PC-9 [21] = test: Inhibition of EGFR T790M/del19 mutant in human PC-9 cells assessed as reduction in EGFR phosphorylation at 10 to 1000 nM by Western blotting analysis; type: cell-based; details: dose 10-1000 nM
PC-9 [22] = test: Inhibition of EGFR T790M/del19 mutant in human PC-9 cells assessed as reduction in Akt phosphorylation at 10 to 1000 nM by Western blotting analysis; type: cell-based; details: dose 10-1000 nM
PC-9 [23] = test: Inhibition of EGFR T790M/del19 mutant in human PC-9 cells assessed as reduction in ERK phosphorylation at 10 to 1000 nM by Western blotting analysis; type: cell-based; details: dose 10-1000 nM
PC-9 [24] = test: Inhibition of EGFR T790M/del19 mutant in human PC-9 cells assessed as reduction in S6 phosphorylation at 10 to 1000 nM by Western blotting analysis; type: cell-based; details: dose 10-1000 nM
[25] = Cytotoxicity against mouse Ba/F3 EGFR-Del19/T790M/C797S cells assessed as inhibition of cell viability by measuring fold change at 30 nM incubated for 72 hrs in presence of cetuximab by CellTiter-Glo assay relative to AP26113-analog alone; type: functional
[26] = system: Epidermal growth factor receptor (Homo sapiens), P00533 [UNDEFINED MUTATION]; details: PC-9, dose 10-1000 nM
Epidermal growth factor receptor (Homo sapiens), P00533 [UNDEFINED MUTATION], sequence (P00533 whole entry, looked up, change not shown): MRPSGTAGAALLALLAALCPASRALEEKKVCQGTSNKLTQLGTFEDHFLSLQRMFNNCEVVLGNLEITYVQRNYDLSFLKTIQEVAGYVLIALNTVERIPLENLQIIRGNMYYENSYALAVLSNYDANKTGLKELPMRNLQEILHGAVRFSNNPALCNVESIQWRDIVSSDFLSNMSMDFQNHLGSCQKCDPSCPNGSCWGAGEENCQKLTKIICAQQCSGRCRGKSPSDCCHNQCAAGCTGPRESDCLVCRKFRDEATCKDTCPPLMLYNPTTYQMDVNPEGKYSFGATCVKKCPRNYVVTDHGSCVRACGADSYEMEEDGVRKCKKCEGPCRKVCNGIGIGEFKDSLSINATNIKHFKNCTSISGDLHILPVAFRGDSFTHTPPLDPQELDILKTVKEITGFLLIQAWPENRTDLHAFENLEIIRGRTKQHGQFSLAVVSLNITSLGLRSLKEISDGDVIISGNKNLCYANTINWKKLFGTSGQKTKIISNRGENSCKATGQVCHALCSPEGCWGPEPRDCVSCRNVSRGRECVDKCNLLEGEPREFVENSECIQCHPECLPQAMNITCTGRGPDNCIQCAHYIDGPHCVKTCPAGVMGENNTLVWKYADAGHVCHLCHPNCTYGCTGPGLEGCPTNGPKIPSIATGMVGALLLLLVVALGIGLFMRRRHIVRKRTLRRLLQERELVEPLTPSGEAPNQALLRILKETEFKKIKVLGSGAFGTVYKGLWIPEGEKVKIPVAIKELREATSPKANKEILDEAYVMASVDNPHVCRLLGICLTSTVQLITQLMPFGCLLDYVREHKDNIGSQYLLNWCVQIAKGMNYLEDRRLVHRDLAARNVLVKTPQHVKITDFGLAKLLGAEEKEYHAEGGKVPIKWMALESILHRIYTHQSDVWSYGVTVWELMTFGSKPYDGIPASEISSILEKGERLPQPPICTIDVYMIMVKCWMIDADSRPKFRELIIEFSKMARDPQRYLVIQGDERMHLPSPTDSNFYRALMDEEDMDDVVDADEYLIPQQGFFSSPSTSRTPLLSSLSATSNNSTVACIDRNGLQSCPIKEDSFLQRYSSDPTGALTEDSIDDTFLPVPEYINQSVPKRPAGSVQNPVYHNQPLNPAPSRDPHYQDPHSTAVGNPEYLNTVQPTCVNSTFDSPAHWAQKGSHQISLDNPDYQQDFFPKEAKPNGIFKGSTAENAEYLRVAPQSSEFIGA

[27] = system: Epidermal growth factor receptor (Homo sapiens), P00533 [UNDEFINED MUTATION]; details: PC-9, dose 10-1000 nM; remark: listed apart in the source
[28] = system: Epidermal growth factor receptor (Homo sapiens), P00533 [UNDEFINED MUTATION]; details: PC-9, dose 10-1000 nM; remark: listed apart in the source
[29] = system: Epidermal growth factor receptor (Homo sapiens), P00533 [UNDEFINED MUTATION]; details: PC-9, dose 10-1000 nM; remark: listed apart in the source
[30] = system: Epidermal growth factor receptor (Homo sapiens), P00533 [UNDEFINED MUTATION]; details: MGH121, dose 10-1000 nM
[31] = system: Epidermal growth factor receptor (Homo sapiens), P00533 [UNDEFINED MUTATION]; details: MGH121, dose 10-1000 nM; remark: listed apart in the source
[32] = system: Epidermal growth factor receptor (Homo sapiens), P00533 [UNDEFINED MUTATION]; details: MGH121, dose 10-1000 nM; remark: listed apart in the source
[33] = system: Epidermal growth factor receptor (Homo sapiens), P00533 [UNDEFINED MUTATION]; details: MGH121, dose 10-1000 nM; remark: listed apart in the source
[34] = system: Epidermal growth factor receptor (Homo sapiens), P00533 [UNDEFINED MUTATION]; details: PC-9, dose 10-1000 nM; remark: listed apart in the source
[35] = system: Epidermal growth factor receptor (Homo sapiens), P00533 [UNDEFINED MUTATION]; details: PC-9, dose 10-1000 nM; remark: listed apart in the source
[36] = system: Epidermal growth factor receptor (Homo sapiens), P00533 [UNDEFINED MUTATION]; details: PC-9, dose 10-1000 nM; remark: listed apart in the source
[37] = system: Epidermal growth factor receptor (Homo sapiens), P00533 [UNDEFINED MUTATION]; details: PC-9, dose 10-1000 nM; remark: listed apart in the source

Compound: COc1cc(N2CCC(N(C)C)CC2)ccc1Nc1ncc(Cl)c(Nc2ccccc2P(C)(C)=O)n1
- IC50 [1]: 59.1 nM
- inhibition (BaF3 [2]): Active
- inhibition (BaF3 [3]): Active
- inhibition (BaF3 [4]): Active
- inhibition (BaF3 [5]): Active
- inhibition (BaF3 [6]): Active
- inhibition (BaF3 [7]): Active
- inhibition (BaF3 [8]): Active
- inhibition (BaF3 [9]): Active
- inhibition (BaF3 [10]): Active
- inhibition (BaF3 [11]): Active
- inhibition (BaF3 [12]): Active
- inhibition (BaF3 [13]): Active
- inhibition (BaF3 [14]): Active
- inhibition (BaF3 [15]): Active
- inhibition (BaF3 [16]): Active
- inhibition (BaF3 [17]): Active
- inhibition (BaF3 [18]): Active
- inhibition (BaF3 [19]): Active
- inhibition (BaF3 [20]): Active
- inhibition (PC-9 [21]): Active
- inhibition (PC-9 [22]): Active
- inhibition (PC-9 [23]): Active
- inhibition (PC-9 [24]): Active
- fold change (FC) [25]: ~3
- inhibition [26]: Active
- inhibition [27]: Active
- inhibition [28]: Active
- inhibition [29]: Active
- inhibition [30]: Active
- inhibition [31]: Active
- inhibition [32]: Active
- inhibition [33]: Active
- inhibition [34]: Active
- inhibition [35]: Active
- inhibition [36]: Active
- inhibition [37]: Active
